Values after ≈ are worked out from the molar mass of the structure shown. Active and inactive are the calls of the source. No cut-off for these calls is given here.
Experiments:
[1] = (§1) Cytotoxicity against mouse NIH/3T3 cells after 72 hrs by MTT assay; format: cell-based, NIH3T3; conditions: NIH/3T3 cells, read-out: TD50
In short: (§2)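 Cells from passages 1–4 after thawing, seeded at about 2–5·10⁴ cells/mL with compounds added immediately. Incubation 72 h, 37 °C, 5% CO₂. MTT read-out: medium replaced with fresh medium containing 10 mM HEPES, MTT (2 mg/mL in HBSS) added for 3 h. Dissolved in DMSO plus glycine buffer pH 10.5, absorbance 540 nm. TD50 = concentration giving 50% cell kill, averaged from CV and MTT.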

[2] = tested on: HT-1080; test: Cytotoxicity against human HT1080 cells assessed as nitric oxide concentration at 100 ug/ml after 72 hrs by crystal violet coloration assay (reference value: 100%); format: functional
[3] = tested on: MG-22A; test: Cytotoxicity against mouse MG-22A cells after 72 hrs by MTT assay; format: functional; conditions: for CC50: read-out: TD50 (the source's name); in short: as §2
[4] = tested on: HT-1080; test: Induction of mitochondria mediated apoptosis in human HT1080 cells assessed as change in cell phenotype after 72 hrs by acridine orange staining based fluorescence microscopic analysis; format: functional
In short: (§3)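 Adherent cells treated 72 h, 37 °C, 5% CO₂, in 96-well plates. Stained 2 min with acridine orange 10 μg/mL in PBS pH 7.4, washed once with PBS, then viewed in PBS by inverted fluorescence microscopy. Chromatin condensation shown by DNA staining: living cells green, apoptotic cells orange/yellow, necrotic cells red.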

[5] = tested on: MG-22A; test: Cytotoxicity against mouse MG-22A cells assessed as nitric oxide concentration at 100 ug/ml after 72 hrs by crystal violet coloration assay (reference value: 100%); format: functional
[6] = tested on: HT-1080; test: Cytotoxicity against human HT1080 cells after 72 hrs by MTT assay; format: functional; conditions: for CC50: HT-1080, 72 h, read-out: TD50 (the source's name); in short: as §2
[7] = tested on: NIH3T3; test: Induction of apoptosis in mouse NIH/3T3 cells after 72 hrs by acridine orange staining based fluorescence microscopic analysis; format: cell-based; conditions: nih3t3, 72 h; in short: as §3
[8] = tested on: HT-1080; test: Induction of apoptosis in human HT1080 cells assessed as nucleus fragmentation after 72 hrs by acridine orange staining based fluorescence microscopic analysis; format: functional, cell-based; in short: as §3
[9] = tested on: NIH3T3; test: as §1; format: cell-based; conditions: nih3t3, 72 h; in short: as §2
[10] = tested on: HT-1080; test: Induction of apoptosis in human HT1080 cells assessed as change in cell morphology after 72 hrs by acridine orange staining based fluorescence microscopic analysis; format: functional; in short: as §3
[11] = tested on: HT-1080; test: Induction of apoptosis in human HT1080 cells assessed as change in cell phenotype after 72 hrs by acridine orange staining based fluorescence microscopic analysis; format: functional; in short: as §3

| Compound | CC50 at 72 h [1] | Activity [2] | CC50 [3] | Activity [4] | Activity [5] | CC50 [6] | Activity [3] | Activity [6] | Activity [7] | Activity [8] | Activity [9] | Activity [10] | Activity [11] |
| --- | --- | --- | --- | --- | --- | --- | --- | --- | --- | --- | --- | --- | --- |
| O=c1c2[se]c3ccccc3c2nc2c(Cl)cc(C(F)(F)F)cn12 | 31 µg/mL (≈ 77.2 µM) | 2% | 2.75 µg/mL (≈ 6.85 µM) | Active | 8% | 3.5 µg/mL (≈ 8.71 µM) | – | – | – | – | – | – | – |
| CCOC(=O)c1[se]c2ccccc2c1Sc1ncccn1 | 840 µg/mL (≈ 2310 µM) | 8% | – | – | 7% | – | inactive | inactive | – | – | – | – | – |
| CCOC(=O)c1[se]c2ccccc2c1-c1ccccc1 | 16 µg/mL (≈ 48.6 µM) | 25% | – | – | 23% | 65 µg/mL (≈ 197 µM) | inactive | – | – | – | – | – | – |
| CCOC(=O)c1[se]c2ccccc2c1-c1ccsc1 | 31 µg/mL (≈ 92.5 µM) | 13% | – | – | 14% | – | inactive | inactive | – | – | – | – | – |
| O=c1c2[se]c3ccccc3c2nc2ccc(Cl)cn12 | 32 µg/mL (≈ 95.9 µM) | 3% | 3 µg/mL (≈ 8.99 µM) | – | 40% | 3 µg/mL (≈ 8.99 µM) | – | – | Toxic | Active | – | – | – |
| CCOC(=O)c1[se]c2ccccc2c1-c1ccc(C)s1 | 15 µg/mL (≈ 42.9 µM) | 350% | 19.5 µg/mL (≈ 55.8 µM) | – | 350% | 16 µg/mL (≈ 45.8 µM) | – | – | – | – | – | – | – |
| O=c1c2[se]c3ccccc3c2nc2c3ncccc3ccn12 | 56 µg/mL (≈ 160 µM) | 20% | – | – | 3% | – | inactive | inactive | – | – | – | – | – |
| CCOC(=O)c1[se]c2ccccc2c1-c1cc(F)c(F)c(F)c1 | 100 µg/mL (≈ 261 µM) | 6% | 81.5 µg/mL (≈ 213 µM) | – | 12% | – | – | inactive | – | – | – | – | – |
| CCOC(=O)c1[se]c2ccccc2c1Br | 896 µg/mL (≈ 2700 µM) | 14% | 40.5 µg/mL (≈ 122 µM) | – | 40% | – | – | inactive | – | – | – | – | – |
| Cc1csc2nc3c([se]c4ccccc43)c(=O)n12 | 21 µg/mL (≈ 65.8 µM) | 2% | – | – | 4% | – | inactive | inactive | – | – | – | – | – |
| CCOC(=O)c1[se]c2ccccc2c1Nc1cccnc1 | 1000 µg/mL (≈ 2900 µM) | 12% | – | – | 9% | – | inactive | inactive | – | – | – | – | – |
| CCOC(=O)c1[se]c2ccccc2c1-c1ccc(OC(C)C)cc1 | – | 9% | – | – | 15% | – | inactive | inactive | – | – | Non-toxic | – | – |
| CCOC(=O)c1[se]c2ccccc2c1C#CC1=CCCCC1 | 120 µg/mL (≈ 336 µM) | 200% | 32 µg/mL (≈ 89.6 µM) | – | 200% | 32.5 µg/mL (≈ 91 µM) | – | – | – | – | – | – | – |
| CCOC(=O)c1[se]c2ccccc2c1C#Cc1ccccc1 | 614 µg/mL (≈ 1740 µM) | 15% | 87 µg/mL (≈ 246 µM) | – | 10% | 76 µg/mL (≈ 215 µM) | – | – | – | – | – | – | – |
| O=c1c2[se]c3ccccc3c2nc2sc3ccccc3n12 | 27 µg/mL (≈ 76 µM) | 2% | 9.5 µg/mL (≈ 26.7 µM) | – | 3% | 8.5 µg/mL (≈ 23.9 µM) | – | – | – | – | – | Active | – |
| CCOC(=O)c1[se]c2ccccc2c1-c1ccc(C#N)cc1 | 684 µg/mL (≈ 1930 µM) | 8% | – | – | 7% | – | inactive | inactive | – | – | – | – | – |
| O=c1c2[se]c3ccccc3c2nc2cnccn12 | 27 µg/mL (≈ 89.9 µM) | 2% | – | – | 7% | – | inactive | inactive | – | – | – | – | – |
| O=c1c2[se]c3ccccc3c2nc2ccccn12 | 31 µg/mL (≈ 104 µM) | 5% | 3 µg/mL (≈ 10 µM) | – | 7% | 3 µg/mL (≈ 10 µM) | – | – | Toxic | – | – | – | Active |

From ChEMBL document CHEMBL1811830, “Synthesis, structure and cytotoxicity of 3-C, N, S, Se substituted benzo[b]selenophene derivatives” (Eur J Med Chem, 2011)
